Results taken from ChEMBL document CHEMBL1268852, “Quercetin prevents unloading-derived disused muscle atrophy by attenuating the induction of ubiquitin ligases in tail-suspension mice” (J Nat Prod, 2010).
Calls of active or inactive are those of the source.

Columns and labels:
Format in all cases: functional, organism-based
Mus musculus [1] = assay: Reduction of gastrocnemius muscle weight loss in C57BL/6 mouse tail suspension model at 2.5 pmol administered in gastrocnemius muscle qd for 10 days relative to whole body weight
Mus musculus [2] = assay: Reduction of atrogin-1 mRNA expression in gastrocnemius muscle of C57BL/6 mouse tail suspension model at 2.5 pmol administered in gastrocnemius muscle qd for 10 days by RT-PCR analysis
In short: (§1)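 Male C57BL/6 mice, 7 weeks old, injected intramuscularly in one gastrocnemius with 2.5 pmol/leg in saline/0.1% propylene glycol every 24 h; vehicle went into the contralateral leg. Tail suspension lasted 10 days and ground mice served as controls. Gastrocnemius taken 6 h after the last dose. mRNA measured by real-time PCR and given as % of the vehicle-ground level; mean ± SE, n=4.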

Mus musculus [3] = assay: Reduction of MuRF-1 mRNA expression in gastrocnemius muscle of C57BL/6 mouse tail suspension model at 2.5 pmol administered in gastrocnemius muscle qd for 10 days by RT-PCR analysis; in short: as §1
Mus musculus [4] = assay: […] of lipid peroxidation in gastrocnemius muscle of C57BL/6 mouse tail suspension model assessed as decrease of thiobarbituric acid-reactive substance level at 2.5 pmol administered in gastrocnemius muscle qd for 10 days by RT-PCR analysis
In short: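 Male C57BL/6 mice, 7 weeks old. Compound in 0.9% saline with 0.1% propylene glycol, 2.5 pmol/leg (50 µL) injected into one gastrocnemius and vehicle into the other, given every 24 h. Tail suspension began 24 h after the first dose and lasted 10 days; ground mice served as controls. Muscle taken 6 h after the day-10 dose. TBARS measured by fluorescence ([…]) against a tetraethoxypropane standard; n=4, two-way ANOVA.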

Measured: Activity

O=c1c(O)c(-c2ccc(O)c(O)c2)oc2cc(O)cc(O)c12
active: all assays above

CC(=O)N[C@@H](CS)C(=O)O
active: Mus musculus [1] | Mus musculus [4]

O=c1cc(-c2ccccc2)oc2ccccc12
inactive: Mus musculus [2] | Mus musculus [3] | Mus musculus [4]
